# Results reported in PMC7249612 (Biochemistry, 2016).
# How the values were obtained:
# LoxA [1] = assay: LoxA secondary product profile; type: biochemical, Pseudomonas aeruginosa; conditions: 10 μM substrate, pH 7.0
# LoxA [2] = assay: LoxA substrate preference; type: biochemical, Pseudomonas aeruginosa; conditions: initial rate at 10 μM substrate, pH 7.0, relative to AA
# Summary of the method: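 His6-tagged LoxA was expressed in E. coli BL21(DE3), purified on Ni-NTA, and dosed by iron content. About 7 nM enzyme started each reaction. Each fatty acid substrate was C18 HPLC-purified and used at 10 μM in 25 mM HEPES pH 7.0 without Triton X-100. Initial rate of conjugated diene formation was followed at 234 nm (ε 25000 M−1cm−1) and expressed relative to the AA rate.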
# LoxA [3] = type: biochemical, Pseudomonas aeruginosa; conditions: for Kcat / Km: substrate of LoxA, 25 mM HEPES pH 7.0
# 15-LOX-1 = target: T1, 15-LOX-1 (Homo sapiens, UniProt P16050); assay: Human LOX isozyme specificity screen, 15-LOX-1; type: biochemical; conditions: 25 μM inhibitor, 10 μM AA
# T1 sequence (P16050 1-662): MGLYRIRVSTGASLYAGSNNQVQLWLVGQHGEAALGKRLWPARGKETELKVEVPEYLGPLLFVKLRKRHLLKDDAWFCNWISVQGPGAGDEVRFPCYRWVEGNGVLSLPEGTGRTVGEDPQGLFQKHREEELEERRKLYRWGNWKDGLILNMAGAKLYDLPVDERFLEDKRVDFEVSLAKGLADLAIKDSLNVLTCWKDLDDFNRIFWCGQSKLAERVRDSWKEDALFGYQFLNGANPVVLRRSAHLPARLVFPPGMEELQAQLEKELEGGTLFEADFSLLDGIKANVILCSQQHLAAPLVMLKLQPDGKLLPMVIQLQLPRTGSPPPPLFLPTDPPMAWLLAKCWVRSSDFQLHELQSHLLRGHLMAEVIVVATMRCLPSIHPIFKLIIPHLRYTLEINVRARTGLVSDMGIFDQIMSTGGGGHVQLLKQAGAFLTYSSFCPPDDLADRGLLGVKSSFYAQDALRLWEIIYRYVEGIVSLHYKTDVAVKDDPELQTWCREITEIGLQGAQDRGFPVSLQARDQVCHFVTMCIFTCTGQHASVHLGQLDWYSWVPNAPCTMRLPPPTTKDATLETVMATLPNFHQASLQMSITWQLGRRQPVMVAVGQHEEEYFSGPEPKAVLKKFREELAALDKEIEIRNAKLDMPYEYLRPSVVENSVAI
# 5-LOX = target: T2, 5-LOX (Homo sapiens, UniProt P09917); assay: Human LOX isozyme specificity screen, 5-LOX; type: biochemical; conditions: 25 μM inhibitor, 10 μM AA
# T2 sequence (P09917 1-674): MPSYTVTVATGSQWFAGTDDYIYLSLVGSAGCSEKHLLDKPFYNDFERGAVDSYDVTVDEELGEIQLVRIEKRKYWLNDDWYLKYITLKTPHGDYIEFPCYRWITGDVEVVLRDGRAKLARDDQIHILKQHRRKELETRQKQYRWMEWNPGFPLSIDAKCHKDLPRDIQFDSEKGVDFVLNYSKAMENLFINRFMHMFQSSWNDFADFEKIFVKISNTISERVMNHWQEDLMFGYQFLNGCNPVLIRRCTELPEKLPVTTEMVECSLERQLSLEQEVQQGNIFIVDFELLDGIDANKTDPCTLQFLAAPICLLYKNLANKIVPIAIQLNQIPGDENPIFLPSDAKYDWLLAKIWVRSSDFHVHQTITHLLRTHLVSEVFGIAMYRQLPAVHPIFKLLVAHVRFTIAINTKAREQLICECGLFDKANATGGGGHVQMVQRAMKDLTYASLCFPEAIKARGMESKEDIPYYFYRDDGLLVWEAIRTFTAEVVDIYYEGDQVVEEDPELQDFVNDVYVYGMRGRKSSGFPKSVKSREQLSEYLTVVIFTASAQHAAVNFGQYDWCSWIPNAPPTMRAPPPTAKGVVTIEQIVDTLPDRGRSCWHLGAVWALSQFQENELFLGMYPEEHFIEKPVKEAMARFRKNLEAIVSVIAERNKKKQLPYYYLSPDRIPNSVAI
# LoxA [4] = assay: LoxA inhibition, manual cuvette assay; type: biochemical, Pseudomonas aeruginosa; conditions: for single-point screen inhibition percentage, LoxA: 25 μM inhibitor, 10 μM AA; for selectivity for LoxA versus human LOX isozymes: from single-point screens at 25 μM
# 15-LOX-2 = target: T3, 15-LOX-2 (Homo sapiens, UniProt O15296); assay: Human LOX isozyme specificity screen, 15-LOX-2; type: biochemical; conditions: 25 μM inhibitor, 10 μM AA
# T3 sequence (O15296 1-676): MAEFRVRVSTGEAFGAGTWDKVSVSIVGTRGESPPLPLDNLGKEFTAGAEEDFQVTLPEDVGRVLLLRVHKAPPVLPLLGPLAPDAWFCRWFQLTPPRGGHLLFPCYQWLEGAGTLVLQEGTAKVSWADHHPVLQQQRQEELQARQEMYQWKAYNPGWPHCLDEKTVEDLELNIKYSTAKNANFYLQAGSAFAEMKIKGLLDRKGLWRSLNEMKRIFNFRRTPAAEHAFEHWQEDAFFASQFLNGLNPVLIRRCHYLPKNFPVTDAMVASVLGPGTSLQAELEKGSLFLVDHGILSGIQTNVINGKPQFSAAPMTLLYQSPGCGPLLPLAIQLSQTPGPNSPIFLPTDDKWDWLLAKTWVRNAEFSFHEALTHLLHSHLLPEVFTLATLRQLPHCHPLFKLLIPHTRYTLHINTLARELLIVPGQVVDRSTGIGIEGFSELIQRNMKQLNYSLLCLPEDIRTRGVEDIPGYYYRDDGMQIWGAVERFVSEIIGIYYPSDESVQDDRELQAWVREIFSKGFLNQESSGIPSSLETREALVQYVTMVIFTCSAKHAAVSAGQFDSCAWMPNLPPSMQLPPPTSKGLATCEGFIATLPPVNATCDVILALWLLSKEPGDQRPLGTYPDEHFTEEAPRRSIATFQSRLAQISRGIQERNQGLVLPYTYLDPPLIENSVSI
# 12-LOX = target: T4, 12-LOX (Homo sapiens, UniProt P18054); assay: Human LOX isozyme specificity screen, 12-LOX; type: biochemical; conditions: 25 μM inhibitor, 10 μM AA
# T4 sequence (P18054 1-663): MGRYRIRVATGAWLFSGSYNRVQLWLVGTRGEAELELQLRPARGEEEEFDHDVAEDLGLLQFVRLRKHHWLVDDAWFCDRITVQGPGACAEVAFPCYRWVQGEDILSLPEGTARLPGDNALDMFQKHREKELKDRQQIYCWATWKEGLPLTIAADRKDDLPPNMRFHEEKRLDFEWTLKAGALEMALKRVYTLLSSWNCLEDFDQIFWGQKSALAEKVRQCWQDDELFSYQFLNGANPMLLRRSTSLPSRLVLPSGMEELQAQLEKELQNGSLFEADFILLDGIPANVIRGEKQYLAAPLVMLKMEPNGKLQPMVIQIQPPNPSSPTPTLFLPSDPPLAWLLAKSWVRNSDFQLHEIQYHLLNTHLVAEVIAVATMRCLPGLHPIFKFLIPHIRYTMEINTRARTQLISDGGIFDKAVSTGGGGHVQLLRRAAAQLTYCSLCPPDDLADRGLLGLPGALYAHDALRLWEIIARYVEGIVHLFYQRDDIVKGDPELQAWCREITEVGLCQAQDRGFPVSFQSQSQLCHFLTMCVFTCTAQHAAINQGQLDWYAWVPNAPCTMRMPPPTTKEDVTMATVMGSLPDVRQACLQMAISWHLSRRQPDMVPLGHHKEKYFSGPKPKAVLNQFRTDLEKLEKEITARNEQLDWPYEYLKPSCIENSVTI
Structure (SMILES),% AA Rate (10 μM) (LoxA [2]),"single-point screen inhibition percentage, 15-LOX-l (15-LOX-1) [%]","single-point screen inhibition percentage, 5-LOX (5-LOX) [%]","single-point screen inhibition percentage, LoxA (LoxA [4]) [%]","single-point screen inhibition percentage, 15-LOX-2 (15-LOX-2) [%]","single-point screen inhibition percentage, 12-LOX (12-LOX) [%]",other results
CCCCC/C=C\C/C=C\C/C=C\C=C\[C@@H](O)CCCC(=O)O [5-HETE],–,–,–,–,–,–,"times slower relative to the Kcat with AA (LoxA [1]): 100,000 times"
"CCCCCC=CCC=CCC=CC=CC(CCCC(=O)O)OO (stereo not drawn) [5-HpETE, 5-hydroperoxyeicosatetraenoic acid]",–,–,–,–,–,–,"times slower relative to the Kcat with AA (LoxA [1]): 100,000 times"
CC/C=C\C/C=C\C/C=C\CCCCCCCC(=O)O [ALA],78(10) %,–,–,–,–,–,–
"CCCCC/C=C\C/C=C\C/C=C\CCCCCCC(=O)O [DGLA, Dihomo-gamma-linolenic acid]",44(10) %,–,–,–,–,–,–
CC/C=C\C/C=C\C/C=C\C/C=C\C/C=C\C/C=C\CCC(=O)O [DHA],72(10) %,–,–,–,–,–,–
CCCCC/C=C\C/C=C\CCCCCCCCCC(=O)O [EDA],33(10) %,–,–,–,–,–,–
CC/C=C\C/C=C\C/C=C\C/C=C\C/C=C\CCCC(=O)O [EPA],61(10) %,–,–,–,–,–,–
CCCCC/C=C\C/C=C\C/C=C\CCCCC(=O)O [GLA],44(10) %,–,–,–,–,–,–
"CCCCC/C=C\C/C=C\CCCCCCCC(=O)O [LA, linoleic acid]",72(10) %,–,–,–,–,–,"KIE for Kcat (LoxA [3]; noncompetitive, LA versus perdeuterated LA): 32 +/− 6; Kcat (LoxA [3]): 28 (2) s^−1; Km (LoxA [3]): 7 µM"
Nc1ncnc2c1c(-c1ccc(Oc3ccccc3)cc1)cn2C1CCCC1 [NCGC00015280],–,51,42,86,0,38,–
Fc1ccc(C(OCCN2CCN(CCCc3ccccc3)CC2)c2ccc(F)cc2)cc1 [NCGC00015300],–,65,41,83,13,48,–
O=C1NCN(c2ccccc2)C12CCN(CCCC(c1ccc(F)cc1)c1ccc(F)cc1)CC2 [NCGC00015424],–,76,74,87,21,63,selectivity for LoxA versus human LOX isozymes (LoxA [4]): selectivity towards LoxA over 12-LOX and 15-LOX-2 and not the other human isozymes
O=c1[nH]c2ccccc2n1C1CCN(CCCC(c2ccc(F)cc2)c2ccc(F)cc2)CC1 [NCGC00015802],–,69,80,90,16,50,"selectivity for LoxA versus human LOX isozymes (LoxA [4]): selectivity towards LoxA over 12-LOX, 15-LOX-1, and 15-LOX-2"
Fc1ccc(C(c2ccc(F)cc2)N2CCN(C/C=C\c3ccccc3)CC2)cc1 [NCGC00018102],–,65,96,86,0,25,"selectivity for LoxA versus human LOX isozymes (LoxA [4]): selectivity towards LoxA over 12-LOX, 15-LOX-1, and 15-LOX-2; IC50 (LoxA [4]; read-out: LoxA IC50, manual cuvette assay, pH 7.0, 10 μM AA): 4.5 ± 0.4 µM"
CC/C(=C(\c1ccccc1)c1ccc(OCCN(C)C)cc1)c1ccccc1 [NCGC00024928],–,73,79,82,8,39,–
COC(=O)[C@H]1[C@H]2C[C@@H]3c4[nH]c5cc(OC)ccc5c4CCN3C[C@H]2C[C@@H](OC(=O)c2cc(OC)c(OC)c(OC)c2)[C@@H]1OC [NCGC00091250],–,57,37,69,5,23,–
CN[C@H]1CC[C@@H](c2ccc(Cl)c(Cl)c2)c2ccccc21.Cl [NCGC00092386],–,51,83,76,5,26,–
CC(C)(C)c1ccc(C(=O)CCCN2CCC(OC(c3ccccc3)c3ccccc3)CC2)cc1 [NCGC00164603],–,76,23,95,0,33,–
O=C(CCCCCN1CCN(c2ccccc2-c2ccccc2)CC1)NC1CCCc2ccccc21 (stereo not drawn) [NCGC00186032],–,57,78,87,5,36,–
"CC(Cc1ccc(O)c(O)c1)C(C)Cc1ccc(O)c(O)c1 (stereo not drawn) [NDGA, nordihydroguaiaretic acid, reference compound]",–,–,–,–,–,–,IC50 value against LoxA (LoxA [4]; compared with the human enzymes): comparable to the values obtained against the human enzymes
CCCCC/C=C\C/C=C\CCCCCCCC(=O)O [d31-LA],–,–,–,–,–,–,Kcat (LoxA [3]): 0.9 (0.1) s^−1; Km (LoxA [3]): 100 µM
